For one data set, the system named is HL-60. Put plainly: Cytotoxicity against human HL60 cells at 30 uM after 48 hrs by MTS assay. Format: cell-based. To be noted: hl-60, 48 h. In short, it runs like this:
(§1)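 Cells seeded in 96-well plates and grown 24 h, then treated 48 h with compound dissolved in DMSO at a 30 μM working concentration. MTS (20 μL) added and incubated 2 h at 37 °C for viability read-out; method described as MTT assay.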
Background: Tetrazolium assays rely on reduction of a dye to a coloured formazan, in cell work by metabolically active cells.

The next data set has as its system HeLa. Put plainly: Cytotoxicity against human HeLa cells at 30 uM after 48 hrs by MTS assay. It counts as cell-based. The gist of the method:
as §1

Another data set has as its system RPMI-8226. Put plainly: Cytotoxicity against human RPMI8226 cells at 30 uM after 48 hrs by MTS assay. Format: cell-based. The conditions noted are these: rpmi-8226, 48 h. In short, it runs like this: as §1
The subject of another data set is HepG2. The data set is described as follows: Cytotoxicity against human HepG2 cells at 30 uM after 48 hrs by MTS assay. Format: cell-based. The conditions noted are these: hepg2, 48 h. The gist of the method:
as §1

Data set [1] concerns the target T1, Tyrosine-protein phosphatase non-receptor type 1 (Homo sapiens) (UniProt P18031).
T1 sequence (whole entry): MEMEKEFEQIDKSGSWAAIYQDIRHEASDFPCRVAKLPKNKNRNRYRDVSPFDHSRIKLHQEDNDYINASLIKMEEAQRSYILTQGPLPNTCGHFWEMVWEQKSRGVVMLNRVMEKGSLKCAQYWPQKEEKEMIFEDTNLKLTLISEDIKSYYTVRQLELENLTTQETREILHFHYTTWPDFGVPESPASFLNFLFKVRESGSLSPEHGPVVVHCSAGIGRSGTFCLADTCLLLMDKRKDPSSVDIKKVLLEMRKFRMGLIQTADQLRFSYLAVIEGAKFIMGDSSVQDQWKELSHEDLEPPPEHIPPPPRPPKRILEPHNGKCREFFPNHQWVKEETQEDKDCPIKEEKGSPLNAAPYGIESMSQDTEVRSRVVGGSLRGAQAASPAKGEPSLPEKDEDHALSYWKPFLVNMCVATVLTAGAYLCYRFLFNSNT
Put plainly: Inhibition of PTP1B (unknown origin) at 30 uM using p-nitrophenyl phosphate as substrate measured after 30 mins. In short, it runs like this: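 30 nM PTP1B with 2 mM pNPP in 50 mM MOPS buffer, pH 6.5, with or without compound, 37 °C for 30 min. Stopped with 1 M NaOH; released pNP read at 405 nm absorbance. Oleanolic acid as positive control; IC50 from sigmoidal variable-slope dose-response fit.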

The target of data set [2] is T2, Tyrosine-protein phosphatase non-receptor type 1 (Homo sapiens, UniProt P18031).
T2 sequence (P18031 whole entry): T1 sequence (whole entry)
The data set is described as follows: Inhibition of PTP1B (unknown origin) using p-nitrophenyl phosphate as substrate measured after 30 mins.

Calls of active or inactive are those of the source. No cut-off for these calls is given here.

As to `C=C1CCC[C@@]23OC4=C(C[C@]2(C)[C@@H](C)CC[C@]13C)C(=O)C(OC)=CC4=O`, the Activity entry with HL-60, in the data set on HeLa, in the data set on RPMI-8226 and in the data set on HepG2 was “Non-Toxic” in each case. Besides, the inhibition entry in data set [1] is “inactive”.

In the case of `C=C1CCC[C@H]2[C@](C)(Cc3c(O)c(O)cc4nc(C)oc34)[C@@H](C)CC[C@]12C`, the Activity entry in the data set with HL-60, in the data set on HeLa, with RPMI-8226 and with HepG2 was “Non-Toxic” throughout. For the same compound, in data set [2], the IC50 (as a rule, the concentration at which inhibition is half-maximal) is 4.8 µM.

`C=C1CCC[C@H]2[C@]3(C)Cc4oc(=O)cc(OC)c4[C@]3(C)CC[C@]12C`: the Activity result in the data set on HL-60, in the data set on HeLa, with RPMI-8226 and with HepG2 was “Non-Toxic” throughout. For the same compound, in data set [1], the inhibition entry was “inactive”.

For the compound `C=C1CCC[C@H]2[C@](C)(Cc3c(O)c(O)cc4ncoc34)[C@@H](C)CC[C@]12C` [NAKIJINOL B], the Activity result in the data set on HL-60, with HeLa, in the data set with RPMI-8226 and in the data set with HepG2 was “Non-Toxic” each time. Moreover, the inhibition entry in data set [1] was “inactive”.

For the origin of these results see ChEMBL document CHEMBL4130395, “Meroterpenoids with Protein Tyrosine Phosphatase 1B Inhibitory Activity from a Hyrtios sp. Marine Sponge” (J Nat Prod, 2017).
